{"source": "paper PMC9359741", "about": "(Clinical Cancer Research, 2022)", "assay_type_in_all_cases": "in vivo, human", "key": {"[1]": {"tested_on": "patients with PDA, PD-1/PD-L1 IR advanced solid tumors or prOVCA", "assay": "Phase 2, ARRY-382 300 mg QD plus pembrolizumab 200 mg IV Q3W: adverse events", "details": "prOVCA", "summary_of_the_method": "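Open-label study at 12 US centres with three cohorts: pancreatic ductal adenocarcinoma after ≥1 prior systemic line; tumours progressing on anti-PD-1/PD-L1; ovarian, peritoneal or fallopian cancer progressing ≤6 months after ≥4 platinum cycles. Oral test compound 300 mg QD plus anti-PD-1 antibody 200 mg IV every 3 weeks. AEs, SAEs and labs graded by CTCAE v4.03 in all dosed patients; descriptive summary.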"}, "[2]": {"tested_on": "selected advanced solid tumors", "assay": "Phase 1b efficacy", "details": "for ORR, % (95% CI) / ir-ORR, % (95% CI): confirmed", "summary_of_the_method": "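Oral test compound 200–400 mg QD plus anti-PD-1 antibody 2 mg/kg IV Q3W in patients with measurable or evaluable disease. Investigator assessed best response per RECIST v1.1, with immune-related response also evaluated. ORR used confirmed responses with two-sided 95% CI (Clopper–Pearson exact binomial). All patients receiving ≥1 dose were analysed. PD-L1 status came from screening tissue tested locally.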"}, "CSF-1R": {"tested_on": "CSF-1R", "assay": "Phase 1b pharmacodynamic biomarkers", "summary_of_the_method": "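Blood was drawn for serum CSF-1 and CTX, plus serum osteoprotegerin and non-classical monocytes in Phase 2. Urine was collected for NTX. Samples were taken pre-dose on cycle 1 days 1, 8 and 15, on day 1 of later cycles and at discontinuation. Mean change on cycle 1 day 15 versus cycle 1 day 1 was summarized descriptively, with outliers excluded.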"}}}
{"molecule": "Cc1cccc(Cn2nc(C3CC3)c3c(NC(=O)c4cnc5cc(OCCN6CCN(C)CC6)ccn45)cccc32)n1", "note": "[ARRY-382]", "values": [{"measurement": "ARRY-382-related AEs: Diarrhea", "setting": "[1]; N = 11", "result": "0 (0.0) n (%)"}, {"measurement": "ARRY-382-related AEs: Fatigue", "setting": "[1]; N = 11", "result": "0 (0.0) n (%)"}, {"measurement": "ARRY-382-related AEs: Nausea", "setting": "[1]; N = 11", "result": "3 (27.3) n (%)"}, {"measurement": "ARRY-382-related AEs: Vomiting", "setting": "[1]; N = 11", "result": "1 (9.1) n (%)"}, {"measurement": "Deaths", "setting": "[1]; mostly disease progression", "result": "5 (45.5%) n (%)"}, {"measurement": "Median OS", "setting": "[2]; 200-mg cohort", "result": "14.7 [95% CI, 5.2–not reached (NR)] months"}, {"measurement": "Median PFS", "setting": "[2]; 200-mg cohort", "result": "4.7 (95% CI, 1.4–33.1) months"}, {"measurement": "Median irPFS per irRC", "setting": "[2]; 200-mg cohort", "result": "3.0 (95% CI, 1.4–16.1) months"}, {"measurement": "DOR of confirmed PR", "setting": "[2]; 200-mg cohort, 1 patient with MSI-High PDA", "result": 29.2, "unit": "months"}, {"measurement": "Median OS", "setting": "[2]; 300-mg cohort", "result": "6.5 (95% CI, 1.0–NR) months"}, {"measurement": "Median PFS", "setting": "[2]; 300-mg cohort", "result": "2.3 (95% CI, 1.3–5.7) months"}, {"measurement": "Median irPFS per irRC", "setting": "[2]; 300-mg cohort", "result": "2.5 (95% CI, 1.4–7.1) months"}, {"measurement": "DOR of confirmed PR", "setting": "[2]; 300-mg cohort, 1 patient with ovarian cancer", "result": 3.1, "unit": "months"}, {"measurement": "Median OS", "setting": "[2]; 400-mg cohort", "result": "7.4 (95% CI, 2.1–14.1) months"}, {"measurement": "Median PFS", "setting": "[2]; 400-mg cohort", "result": "1.4 (95% CI, 0.5–2.6) months"}, {"measurement": "Median irPFS per irRC", "setting": "[2]; 400-mg cohort", "result": "1.3 (95% CI, 0.5–1.5) months"}, {"measurement": "Best overall response: CR", "setting": "[2]; ARRY-382 200 mg, N = 6", "result": "0 (0.0) n (%)"}, {"measurement": "Best overall response: NE", "setting": "[2]; ARRY-382 200 mg, N = 6", "result": "1 (16.7) n (%)"}, {"measurement": "Best overall response: PD", "setting": "[2]; ARRY-382 200 mg, N = 6", "result": "1 (16.7) n (%)"}, {"measurement": "Best overall response: PR", "setting": "[2]; ARRY-382 200 mg, N = 6", "result": "1 (16.7) n (%)"}, {"measurement": "Best overall response: SD", "setting": "[2]; ARRY-382 200 mg, N = 6", "result": "3 (50.0) n (%)"}, {"measurement": "Immune-related best overall response: CR", "setting": "[2]; ARRY-382 200 mg, N = 6", "result": "0 (0.0) n (%)"}, {"measurement": "Immune-related best overall response: NE", "setting": "[2]; ARRY-382 200 mg, N = 6", "result": "1 (16.7) n (%)"}, {"measurement": "Immune-related best overall response: PD", "setting": "[2]; ARRY-382 200 mg, N = 6", "result": "1 (16.7) n (%)"}, {"measurement": "Immune-related best overall response: PR", "setting": "[2]; ARRY-382 200 mg, N = 6", "result": "1 (16.7) n (%)"}, {"measurement": "Immune-related best overall response: SD", "setting": "[2]; ARRY-382 200 mg, N = 6", "result": "3 (50.0) n (%)"}, {"measurement": "Best overall response: CR", "setting": "[2]; ARRY-382 300 mg, N = 6", "result": "0 (0.0) n (%)"}, {"measurement": "Best overall response: NE", "setting": "[2]; ARRY-382 300 mg, N = 6", "result": "0 (0.0) n (%)"}, {"measurement": "Best overall response: PD", "setting": "[2]; ARRY-382 300 mg, N = 6", "result": "3 (50.0) n (%)"}, {"measurement": "Best overall response: PR", "setting": "[2]; ARRY-382 300 mg, N = 6", "result": "1 (16.7) n (%)"}, {"measurement": "Best overall response: SD", "setting": "[2]; ARRY-382 300 mg, N = 6", "result": "2 (33.3) n (%)"}, {"measurement": "Immune-related best overall response: CR", "setting": "[2]; ARRY-382 300 mg, N = 6", "result": "0 (0.0) n (%)"}, {"measurement": "Immune-related best overall response: NE", "setting": "[2]; ARRY-382 300 mg, N = 6", "result": "2 (33.3) n (%)"}, {"measurement": "Immune-related best overall response: PD", "setting": "[2]; ARRY-382 300 mg, N = 6", "result": "0 (0.0) n (%)"}, {"measurement": "Immune-related best overall response: PR", "setting": "[2]; ARRY-382 300 mg, N = 6", "result": "1 (16.7) n (%)"}, {"measurement": "Immune-related best overall response: SD", "setting": "[2]; ARRY-382 300 mg, N = 6", "result": "3 (50.0) n (%)"}, {"measurement": "Best overall response: CR", "setting": "[2]; ARRY-382 400 mg, N = 7", "result": "0 (0.0) n (%)"}, {"measurement": "Best overall response: NE", "setting": "[2]; ARRY-382 400 mg, N = 7", "result": "2 (28.6) n (%)"}, {"measurement": "Best overall response: PD", "setting": "[2]; ARRY-382 400 mg, N = 7", "result": "5 (71.4) n (%)"}, {"measurement": "Best overall response: PR", "setting": "[2]; ARRY-382 400 mg, N = 7", "result": "0 (0.0) n (%)"}, {"measurement": "Best overall response: SD", "setting": "[2]; ARRY-382 400 mg, N = 7", "result": "0 (0.0) n (%)"}, {"measurement": "Immune-related best overall response: CR", "setting": "[2]; ARRY-382 400 mg, N = 7", "result": "0 (0.0) n (%)"}, {"measurement": "Immune-related best overall response: NE", "setting": "[2]; ARRY-382 400 mg, N = 7", "result": "4 (57.1) n (%)"}, {"measurement": "Immune-related best overall response: PD", "setting": "[2]; ARRY-382 400 mg, N = 7", "result": "1 (14.3) n (%)"}, {"measurement": "Immune-related best overall response: PR", "setting": "[2]; ARRY-382 400 mg, N = 7", "result": "0 (0.0) n (%)"}, {"measurement": "Immune-related best overall response: SD", "setting": "[2]; ARRY-382 400 mg, N = 7", "result": "2 (28.6) n (%)"}, {"measurement": "Best overall response: CR", "setting": "[2]; Total, N = 19", "result": "0 (0.0) n (%)"}, {"measurement": "Best overall response: NE", "setting": "[2]; Total, N = 19", "result": "3 (15.8) n (%)"}, {"measurement": "Best overall response: PD", "setting": "[2]; Total, N = 19", "result": "9 (47.4) n (%)"}, {"measurement": "Best overall response: PR", "setting": "[2]; Total, N = 19", "result": "2 (10.5) n (%)"}, {"measurement": "Best overall response: SD", "setting": "[2]; Total, N = 19", "result": "5 (26.3) n (%)"}, {"measurement": "Immune-related best overall response: CR", "setting": "[2]; Total, N = 19", "result": "0 (0.0) n (%)"}, {"measurement": "Immune-related best overall response: NE", "setting": "[2]; Total, N = 19", "result": "7 (36.8) n (%)"}, {"measurement": "Immune-related best overall response: PD", "setting": "[2]; Total, N = 19", "result": "2 (10.5) n (%)"}, {"measurement": "Immune-related best overall response: PR", "setting": "[2]; Total, N = 19", "result": "2 (10.5) n (%)"}, {"measurement": "Immune-related best overall response: SD", "setting": "[2]; Total, N = 19", "result": "8 (42.1) n (%)"}, {"measurement": "ORR, % (95% CI)", "setting": "[2]; ARRY-382 200 mg, N = 6", "result": "16.7 (0.4–64.1) %"}, {"measurement": "ir-ORR, % (95% CI)", "setting": "[2]; ARRY-382 200 mg, N = 6", "result": "16.7 (0.4–64.1) %"}, {"measurement": "ORR, % (95% CI)", "setting": "[2]; ARRY-382 300 mg, N = 6", "result": "16.7 (0.4–64.1) %"}, {"measurement": "ir-ORR, % (95% CI)", "setting": "[2]; ARRY-382 300 mg, N = 6", "result": "16.7 (0.4–64.1) %"}, {"measurement": "ORR, % (95% CI)", "setting": "[2]; ARRY-382 400 mg, N = 7", "result": "0.0 (0.0–41.0) %"}, {"measurement": "ir-ORR, % (95% CI)", "setting": "[2]; ARRY-382 400 mg, N = 7", "result": "0.0 (0.0–41.0) %"}, {"measurement": "ORR, % (95% CI)", "setting": "[2]; Total, N = 19", "result": "10.5 (1.3–33.1) %"}, {"measurement": "ir-ORR, % (95% CI)", "setting": "[2]; Total, N = 19", "result": "10.5 (1.3–33.1) %"}, {"measurement": "Change in mean CTX or NTX", "setting": "CSF-1R; cycle 1 day 15 compared with cycle 1 day 1", "result": "no changes"}, {"measurement": "Increase in mean serum CSF-1", "setting": "CSF-1R; cycle 1 day 15 versus cycle 1 day 1, P < 0.05", "result": 4.5, "unit": "fold"}]}
